From ChEMBL document CHEMBL5724801, “EUbOPEN Chemogenomics Library - Multiplex” (2024)
Where “and” joins values, the source holds several entries; their conditions need not be identical. Equal values may be shown once.

The molecules below were run on HEK-293T (assay: Multiplex assay against HEK293T). Conditions: human, 12 h, 1 µM, compound concentration 1 uM.
Type: toxicity, cell-based
How it was run: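 Live cells were stained at seeding with Hoechst33342, BioTracker Green Microtubule Cytoskeleton Dye, MitoTracker Red and Annexin V Alexa Fluor 680. Following compound addition, they were imaged on a CQ1 microscope at 37°C and 5% CO2 and gated by CellPathfinder machine learning into Hoechst high-intensity objects or normal cells, with normal cells split into healthy, pyknosed or fragmented nuclei and pyknosed cells into mitotic or apoptotic. Tubulin, mitochondrial-mass and membrane-permeability phenotypes are per cents of healthy-nucleus cells.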

SMILES	Population Apoptotic (%)	Population Fragmented Nuclei (%)	Population Healthy Nuclei (%)	Population Hoechst High Intensity Objects (%)	Population Membrane Permeable-Phenotype (%)	Population Mitochondria Different-Phenotype (%)	Population Mitotic Cells (%)	Population Normal (%)	Population Pyknosed Nuclei (%)	Population Tubulin-Different-Phenotype (%)
COc1c(C)cc(NC(=O)c2nn(Cc3ccc(F)cc3)c3c2CN(C(=O)c2ccc[nH]2)C[C@]3(C)C(N)=O)cc1C	42% and 38%	6% and 7%	79% and 75%	7% and 5%	0%	51% and 58%	57% and 61%	92% and 94%	13% and 17%	36% and 29%
S=C(NCCCc1c[nH]cn1)NCCCN(Cc1ccc(Cl)c(Cl)c1)c1ccc(Br)cn1	39% and 53%	8% and 5%	78% and 79%	17% and 6%	0%	50% and 58%	60% and 46%	82% and 93%	13% and 14%	36% and 35%
C[C@@H]1CC(=O)Nc2cccc(-c3ccc4c(c3)c(-c3cnn(C)c3)nn4C)c2N1	36% and 60%	7% and 5%	76% and 77%	7%	0%	51% and 65%	63% and 39%	92%	16%	39% and 26%

Same assay, conditions: human, 12 h, 1 µM, compound concentration 1 uM

SMILES	Total Cell Count
COc1c(C)cc(NC(=O)c2nn(Cc3ccc(F)cc3)c3c2CN(C(=O)c2ccc[nH]2)C[C@]3(C)C(N)=O)cc1C	426 and 304
S=C(NCCCc1c[nH]cn1)NCCCN(Cc1ccc(Cl)c(Cl)c1)c1ccc(Br)cn1	378 and 294
C[C@@H]1CC(=O)Nc2cccc(-c3ccc4c(c3)c(-c3cnn(C)c3)nn4C)c2N1	305 and 349

Same assay, conditions: human, 12 h, 10 µM, compound concentration 10 uM

SMILES	Population Apoptotic (%)	Population Fragmented Nuclei (%)	Population Healthy Nuclei (%)	Population Hoechst High Intensity Objects (%)	Population Membrane Permeable-Phenotype (%)	Population Mitochondria Different-Phenotype (%)	Population Mitotic Cells (%)	Population Normal (%)	Population Pyknosed Nuclei (%)	Population Tubulin-Different-Phenotype (%)
COc1c(C)cc(NC(=O)c2nn(Cc3ccc(F)cc3)c3c2CN(C(=O)c2ccc[nH]2)C[C@]3(C)C(N)=O)cc1C	67% and 59%	4% and 6%	77% and 71%	13%	0%	90% and 95%	32% and 40%	86%	17% and 21%	62% and 63%
S=C(NCCCc1c[nH]cn1)NCCCN(Cc1ccc(Cl)c(Cl)c1)c1ccc(Br)cn1	90% and 77%	4% and 8%	57% and 71%	33% and 19%	0%	77% and 84%	9% and 22%	66% and 80%	38% and 19%	78%
C[C@@H]1CC(=O)Nc2cccc(-c3ccc4c(c3)c(-c3cnn(C)c3)nn4C)c2N1	49% and 38%	8% and 5%	74% and 77%	5% and 12%	0%	72% and 86%	50% and 62%	94% and 87%	17% and 16%	62% and 56%

Same assay, conditions: human, 12 h, 10 µM, compound concentration 10 uM

SMILES	Total Cell Count
COc1c(C)cc(NC(=O)c2nn(Cc3ccc(F)cc3)c3c2CN(C(=O)c2ccc[nH]2)C[C@]3(C)C(N)=O)cc1C	383 and 285
S=C(NCCCc1c[nH]cn1)NCCCN(Cc1ccc(Cl)c(Cl)c1)c1ccc(Br)cn1	242 and 229
C[C@@H]1CC(=O)Nc2cccc(-c3ccc4c(c3)c(-c3cnn(C)c3)nn4C)c2N1	384 and 345

Same assay, conditions: human, 24 h, 1 µM, compound concentration 1 uM

SMILES	Population Apoptotic (%)	Population Fragmented Nuclei (%)	Population Healthy Nuclei (%)	Population Hoechst High Intensity Objects (%)	Population Membrane Permeable-Phenotype (%)	Population Mitochondria Different-Phenotype (%)	Population Mitotic Cells (%)	Population Normal (%)	Population Pyknosed Nuclei (%)	Population Tubulin-Different-Phenotype (%)
COc1c(C)cc(NC(=O)c2nn(Cc3ccc(F)cc3)c3c2CN(C(=O)c2ccc[nH]2)C[C@]3(C)C(N)=O)cc1C	21% and 51%	7% and 5%	80% and 86%	4%	0%	30% and 43%	78% and 48%	95%	12% and 7%	24% and 16%
S=C(NCCCc1c[nH]cn1)NCCCN(Cc1ccc(Cl)c(Cl)c1)c1ccc(Br)cn1	39% and 41%	10% and 9%	73% and 81%	22% and 13%	0%	45% and 48%	60% and 58%	77% and 86%	16% and 9%	32%
C[C@@H]1CC(=O)Nc2cccc(-c3ccc4c(c3)c(-c3cnn(C)c3)nn4C)c2N1	38% and 50%	10% and 8%	74% and 79%	7% and 6%	0%	37% and 48%	61% and 50%	92% and 93%	14% and 11%	20% and 16%

Same assay, conditions: human, 24 h, 1 µM, compound concentration 1 uM

SMILES	Total Cell Count
COc1c(C)cc(NC(=O)c2nn(Cc3ccc(F)cc3)c3c2CN(C(=O)c2ccc[nH]2)C[C@]3(C)C(N)=O)cc1C	574 and 422
S=C(NCCCc1c[nH]cn1)NCCCN(Cc1ccc(Cl)c(Cl)c1)c1ccc(Br)cn1	326 and 301
C[C@@H]1CC(=O)Nc2cccc(-c3ccc4c(c3)c(-c3cnn(C)c3)nn4C)c2N1	395 and 422

Same assay, conditions: human, 24 h, 10 µM, compound concentration 10 uM

SMILES	Population Apoptotic (%)	Population Fragmented Nuclei (%)	Population Healthy Nuclei (%)	Population Hoechst High Intensity Objects (%)	Population Membrane Permeable-Phenotype (%)	Population Mitochondria Different-Phenotype (%)	Population Mitotic Cells (%)	Population Normal (%)	Population Pyknosed Nuclei (%)	Population Tubulin-Different-Phenotype (%)
COc1c(C)cc(NC(=O)c2nn(Cc3ccc(F)cc3)c3c2CN(C(=O)c2ccc[nH]2)C[C@]3(C)C(N)=O)cc1C	53% and 67%	6% and 5%	73% and 74%	11% and 15%	0%	91% and 92%	46% and 32%	88% and 84%	19%	61% and 56%
S=C(NCCCc1c[nH]cn1)NCCCN(Cc1ccc(Cl)c(Cl)c1)c1ccc(Br)cn1	85% and 82%	11% and 16%	49% and 59%	48% and 39%	1% and 0%	75% and 82%	14% and 17%	51% and 61%	39% and 23%	78%
C[C@@H]1CC(=O)Nc2cccc(-c3ccc4c(c3)c(-c3cnn(C)c3)nn4C)c2N1	43% and 57%	9% and 8%	76% and 72%	2% and 5%	0%	62% and 68%	56% and 42%	97% and 94%	13% and 19%	37% and 28%

Same assay, conditions: human, 24 h, 10 µM, compound concentration 10 uM

SMILES	Total Cell Count
COc1c(C)cc(NC(=O)c2nn(Cc3ccc(F)cc3)c3c2CN(C(=O)c2ccc[nH]2)C[C@]3(C)C(N)=O)cc1C	403 and 313
S=C(NCCCc1c[nH]cn1)NCCCN(Cc1ccc(Cl)c(Cl)c1)c1ccc(Br)cn1	237 and 200
C[C@@H]1CC(=O)Nc2cccc(-c3ccc4c(c3)c(-c3cnn(C)c3)nn4C)c2N1	472 and 381

Same assay, conditions: human, 48 h, 1 µM, compound concentration 1 uM

SMILES	Population Apoptotic (%)	Population Fragmented Nuclei (%)	Population Healthy Nuclei (%)	Population Hoechst High Intensity Objects (%)	Population Membrane Permeable-Phenotype (%)	Population Mitochondria Different-Phenotype (%)	Population Mitotic Cells (%)	Population Normal (%)	Population Pyknosed Nuclei (%)	Population Tubulin-Different-Phenotype (%)
COc1c(C)cc(NC(=O)c2nn(Cc3ccc(F)cc3)c3c2CN(C(=O)c2ccc[nH]2)C[C@]3(C)C(N)=O)cc1C	21% and 39%	11% and 12%	81%	2% and 3%	1%	25% and 28%	78% and 60%	97% and 96%	6%	18% and 9%
S=C(NCCCc1c[nH]cn1)NCCCN(Cc1ccc(Cl)c(Cl)c1)c1ccc(Br)cn1	47% and 36%	14% and 17%	65% and 73%	36% and 27%	3% and 0%	38% and 32%	52% and 63%	63% and 72%	19% and 9%	29% and 19%
C[C@@H]1CC(=O)Nc2cccc(-c3ccc4c(c3)c(-c3cnn(C)c3)nn4C)c2N1	33% and 30%	11% and 9%	80% and 81%	1% and 2%	0%	23% and 30%	66% and 69%	98% and 97%	7% and 9%	13%

Same assay, conditions: human, 48 h, 1 µM, compound concentration 1 uM

SMILES	Total Cell Count
COc1c(C)cc(NC(=O)c2nn(Cc3ccc(F)cc3)c3c2CN(C(=O)c2ccc[nH]2)C[C@]3(C)C(N)=O)cc1C	920 and 652
S=C(NCCCc1c[nH]cn1)NCCCN(Cc1ccc(Cl)c(Cl)c1)c1ccc(Br)cn1	307 and 277
C[C@@H]1CC(=O)Nc2cccc(-c3ccc4c(c3)c(-c3cnn(C)c3)nn4C)c2N1	627 and 593

Same assay, conditions: human, 48 h, 10 µM, compound concentration 10 uM

SMILES	Population Apoptotic (%)	Population Fragmented Nuclei (%)	Population Healthy Nuclei (%)	Population Hoechst High Intensity Objects (%)	Population Membrane Permeable-Phenotype (%)	Population Mitochondria Different-Phenotype (%)	Population Mitotic Cells (%)	Population Normal (%)	Population Pyknosed Nuclei (%)	Population Tubulin-Different-Phenotype (%)
COc1c(C)cc(NC(=O)c2nn(Cc3ccc(F)cc3)c3c2CN(C(=O)c2ccc[nH]2)C[C@]3(C)C(N)=O)cc1C	60% and 80%	8% and 9%	76% and 81%	14% and 10%	0%	93% and 90%	39% and 19%	85% and 89%	15% and 9%	66% and 59%
S=C(NCCCc1c[nH]cn1)NCCCN(Cc1ccc(Cl)c(Cl)c1)c1ccc(Br)cn1	84% and 75%	23% and 21%	23%	75% and 67%	0%	86% and 80%	15% and 25%	24% and 32%	52% and 55%	53% and 40%
C[C@@H]1CC(=O)Nc2cccc(-c3ccc4c(c3)c(-c3cnn(C)c3)nn4C)c2N1	43% and 42%	13% and 12%	80% and 78%	4% and 2%	0%	44% and 53%	56% and 57%	95% and 97%	6% and 9%	16% and 20%

Same assay, conditions: human, 48 h, 10 µM, compound concentration 10 uM

SMILES	Total Cell Count
COc1c(C)cc(NC(=O)c2nn(Cc3ccc(F)cc3)c3c2CN(C(=O)c2ccc[nH]2)C[C@]3(C)C(N)=O)cc1C	467 and 376
S=C(NCCCc1c[nH]cn1)NCCCN(Cc1ccc(Cl)c(Cl)c1)c1ccc(Br)cn1	256 and 203
C[C@@H]1CC(=O)Nc2cccc(-c3ccc4c(c3)c(-c3cnn(C)c3)nn4C)c2N1	636 and 521
